From ChEMBL document CHEMBL1130212, “Synthesis and structure-activity relationships of 6,7-benzomorphan derivatives as antagonists of the NMDA receptor-channel complex” (J Med Chem, 1997)

Test system: Mus musculus
Experiment: The ID50 value represent the effective dose at which half of the mice were protected against the lethality induced by 200 mg/kg NMDA
Format: functional
Settings: read-out: ID50 (the source's name)
Method in brief: (§1)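 Male mice (20 to 30 g), groups of five, given test compound s.c. (0.01 mL/g) at different doses; NMDA 200 mg/kg i.p. 15 min later. Each mouse observed 20 min in an individual jar; percentage dying recorded. ID50 from log-probit analysis of four doses, or mean ± SEM of up to four independent experiments.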

SMILES	ED50 [mg/kg]
CO[C@H](C)CN1CC[C@@]2(C)c3ccccc3C[C@@H]1C2(C)C	6.8

Test system: Mus musculus
Experiment: Effective dose at which half of the mice were protected against the lethality induced by 200 mg/kg NMDA.
Format: functional
Settings: read-out: ID50 (the source's name)
Method in brief: as §1

SMILES	ED50 [mg/kg]
CC[C@H](CN1CC[C@]2(C)c3cc(O)ccc3C[C@@H]1[C@H]2C)OC	3
CO[C@@H](C)CN1CC[C@@]2(C)c3ccc(O)cc3C[C@@H]1C2(C)C	2.1
CCCN1CC[C@]2(C)c3cc(O)ccc3C[C@@H]1[C@@H]2C	> 30
CO[C@H](C)CN1CC[C@@]2(C)c3ccc(O)cc3C[C@@H]1C2(C)C	0.4
CO[C@H](C)CN1CC[C@]2(C)c3cc(O)ccc3C[C@@H]1[C@@H]2C	7.2
CO[C@@H](C)CN1CC[C@@]2(C)c3ccccc3C[C@@H]1C2(C)C	23
C=CCN1CC[C@@]2(C)c3cc(O)ccc3C[C@H]1[C@H]2C	8.2
CO[C@H](C)CN1CC[C@@]2(C)c3cc(O)ccc3C[C@H]1[C@@H]2C	> 30
CO[C@H](C)CN1CC[C@]2(C)c3cc(O)ccc3C[C@@H]1[C@H]2C	0.9
C=CCN1CCC2(C)c3c(O)cccc3CC1C2(C)C (configuration not stated)	1.7
COC(C)(C)CN1CC[C@]2(C)c3cc(O)ccc3C[C@@H]1[C@@H]2C	2.9
CO[C@H](C)CN1CC[C@@]2(C)c3cc(O)ccc3C[C@H]1[C@H]2C	> 30
CO[C@@H](C)CN1CC[C@@]2(C)c3c(O)cccc3C[C@@H]1C2(C)C	0.8
COC(C)(C)CN1CC[C@]2(C)c3cc(O)ccc3C[C@@H]1[C@H]2C	5.5
CO[C@@H](C)CN1CC[C@]2(C)c3cc(O)ccc3C[C@H]1C2(C)C	> 30
C=CCN1CCC2(C)c3cc(O)ccc3CC1C2(C)C (configuration not stated)	4.7
CO[C@H](C)CN1CC[C@@]2(C)c3c(O)cccc3C[C@@H]1C2(C)C	0.5
CCCN1CC[C@@]2(C)c3cc(O)ccc3C[C@H]1[C@H]2C	> 30
CO[C@@H](C)CN1CC[C@@]2(C)c3cc(O)ccc3C[C@@H]1C2(C)C	0.2
C=CCN1CCC2(C)c3cccc(O)c3CC1C2(C)C (configuration not stated)	10.4
CO[C@H](C)CN1CC[C@@]2(C)c3cc(O)ccc3C[C@@H]1C2(C)C	0.7
CO[C@@H](C)CN1CC[C@]2(C)c3cc(O)ccc3C[C@@H]1[C@H]2C	0.6
C=CCN1CCC2(C)c3ccc(O)cc3CC1C2(C)C (configuration not stated)	5
CO[C@@H](C)CN1CC[C@]2(C)c3ccc(O)cc3C[C@H]1C2(C)C	81
CC[C@@H](CN1CC[C@]2(C)c3cc(O)ccc3C[C@@H]1[C@H]2C)OC	0.3
CS[C@@H](C)CN1CC[C@]2(C)c3cc(O)ccc3C[C@@H]1[C@@H]2C	1.7
CO[C@@H](C)CN1CC[C@@]2(C)c3cc(O)ccc3C[C@H]1[C@H]2C	> 30
C=CCN1CC[C@]2(C)c3cc(O)ccc3C[C@@H]1[C@@H]2C	> 30
CO[C@@H](C)CN1CC[C@]2(C)c3cc(O)ccc3C[C@@H]1[C@@H]2C	2.3
CS[C@@H](C)CN1CC[C@]2(C)c3cc(O)ccc3C[C@@H]1[C@H]2C	2.1

Target: Mu-type opioid receptor (Rattus norvegicus, UniProt P33535)
Sequence (P33535 whole entry): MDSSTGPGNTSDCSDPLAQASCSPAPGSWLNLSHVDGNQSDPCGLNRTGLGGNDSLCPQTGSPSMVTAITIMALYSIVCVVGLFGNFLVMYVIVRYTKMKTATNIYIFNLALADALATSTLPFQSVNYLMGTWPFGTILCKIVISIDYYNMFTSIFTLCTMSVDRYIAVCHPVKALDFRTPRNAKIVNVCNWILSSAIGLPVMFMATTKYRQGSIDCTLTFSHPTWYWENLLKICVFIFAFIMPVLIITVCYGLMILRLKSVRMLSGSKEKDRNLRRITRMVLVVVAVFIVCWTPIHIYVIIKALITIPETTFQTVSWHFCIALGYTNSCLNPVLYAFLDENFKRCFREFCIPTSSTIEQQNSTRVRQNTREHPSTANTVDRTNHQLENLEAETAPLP
Experiment: Inhibition of [3H]dihydromorphine binding to opioid receptor mu 1 in rat brain cortical membranes.
Format: cell membranes, Membrane
Settings: not given
Method in brief: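 Rat brain without cerebellum membranes incubated 30 min at 25 °C with 0.5 nmol/L [3H]dihydromorphine. Binding stopped by rapid filtration; filter radioactivity counted by scintillation. Ki from computer-aided curve fitting.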

SMILES	Ki [nM]
CO[C@@H](C)CN1CC[C@@]2(C)c3ccc(O)cc3C[C@@H]1C2(C)C	18.2
CO[C@H](C)CN1CC[C@@]2(C)c3ccc(O)cc3C[C@@H]1C2(C)C	3400
CO[C@H](C)CN1CC[C@]2(C)c3cc(O)ccc3C[C@@H]1[C@@H]2C	146
CO[C@@H](C)CN1CC[C@@]2(C)c3ccccc3C[C@@H]1C2(C)C	144
CO[C@H](C)CN1CC[C@@]2(C)c3cc(O)ccc3C[C@H]1[C@@H]2C	34800
CO[C@H](C)CN1CC[C@]2(C)c3cc(O)ccc3C[C@H]1C2(C)C	14000
CO[C@H](C)CN1CC[C@@]2(C)c3ccccc3C[C@@H]1C2(C)C	42300
CO[C@H](C)CN1CC[C@]2(C)c3cc(O)ccc3C[C@@H]1[C@H]2C	212
COC(C)(C)CN1CC[C@]2(C)c3cc(O)ccc3C[C@@H]1[C@@H]2C	5.6
CO[C@H](C)CN1CC[C@@]2(C)c3cc(O)ccc3C[C@H]1[C@H]2C	18400
CO[C@@H](C)CN1CC[C@@]2(C)c3c(O)cccc3C[C@@H]1C2(C)C	20.9
CO[C@@H](C)CN1CC[C@]2(C)c3cc(O)ccc3C[C@H]1C2(C)C	6020
CO[C@H](C)CN1CC[C@@]2(C)c3c(O)cccc3C[C@@H]1C2(C)C	11400
CO[C@@H](C)CN1CC[C@@]2(C)c3cc(O)ccc3C[C@@H]1C2(C)C	1.6
CO[C@H](C)CN1CC[C@@]2(C)c3cc(O)ccc3C[C@@H]1C2(C)C	108
CO[C@@H](C)CN1CC[C@]2(C)c3cc(O)ccc3C[C@@H]1[C@H]2C	3.5
CO[C@@H](C)CN1CC[C@]2(C)c3ccc(O)cc3C[C@H]1C2(C)C	1340
CS[C@H](C)CN1CC[C@]2(C)c3cc(O)ccc3C[C@@H]1[C@H]2C	236
CS[C@@H](C)CN1CC[C@]2(C)c3cc(O)ccc3C[C@@H]1[C@@H]2C	3.2
CO[C@@H](C)CN1CC[C@@]2(C)c3cc(O)ccc3C[C@H]1[C@H]2C	5300
CS[C@H](C)CN1CC[C@]2(C)c3cc(O)ccc3C[C@@H]1[C@@H]2C	7.7
CO[C@@H](C)CN1CC[C@]2(C)c3cc(O)ccc3C[C@@H]1[C@@H]2C	1
CS[C@@H](C)CN1CC[C@]2(C)c3cc(O)ccc3C[C@@H]1[C@H]2C	97

Test system: Mus musculus
Experiment: The ID50 values represent the effective dose at which half of the mice were protected against the lethality induced by 200 mg/kg NMDA
Format: functional
Settings: read-out: ID50 (the source's name)
Method in brief: as §1

SMILES	ED50 [mg/kg]
COCCCN1CC[C@]2(C)c3cc(O)ccc3C[C@@H]1[C@@H]2C	> 30

Target: Glutamate NMDA receptor
Experiment: Inhibition of [3H]MK-801 binding to N-methyl-D-aspartate glutamate receptor in rat brain cortical membranes.
Format: cell membranes, Membrane
Settings: not given

SMILES	Ki [nM]
CC[C@H](CN1CC[C@]2(C)c3cc(O)ccc3C[C@@H]1[C@H]2C)OC	557
CO[C@@H](C)CN1CC[C@@]2(C)c3ccc(O)cc3C[C@@H]1C2(C)C	7.1
CCCN1CC[C@]2(C)c3cc(O)ccc3C[C@@H]1[C@@H]2C	588
CO[C@H](C)CN1CC[C@@]2(C)c3ccc(O)cc3C[C@@H]1C2(C)C	4.5
CCC[C@@H](CN1CC[C@]2(C)c3cc(O)ccc3C[C@@H]1[C@H]2C)OC	490
CO[C@H](C)CN1CC[C@]2(C)c3cc(O)ccc3C[C@@H]1[C@@H]2C	248
CO[C@@H](C)CN1CC[C@@]2(C)c3cc(O)ccc3C[C@H]1[C@@H]2C	> 100000
CO[C@@H](C)CN1CC[C@@]2(C)c3ccccc3C[C@@H]1C2(C)C	15.8
CCO[C@H](C)CN1CC[C@]2(C)c3cc(O)ccc3C[C@@H]1[C@@H]2C	1840
C=CCN1CC[C@@]2(C)c3cc(O)ccc3C[C@H]1[C@H]2C	1210
CO[C@H](C)CN1CC[C@@]2(C)c3cc(O)ccc3C[C@H]1[C@@H]2C	76600
CO[C@H](C)CN1CC[C@]2(C)c3cc(O)ccc3C[C@H]1C2(C)C	13900
CO[C@H](C)CN1CC[C@@]2(C)c3ccccc3C[C@@H]1C2(C)C	29.9
CO[C@H](C)CN1CC[C@]2(C)c3cc(O)ccc3C[C@@H]1[C@H]2C	195
C=CCN1CCC2(C)c3c(O)cccc3CC1C2(C)C (configuration not stated)	106
COC(C)(C)CN1CC[C@]2(C)c3cc(O)ccc3C[C@@H]1[C@@H]2C	281
CCO[C@@H](C)CN1CC[C@]2(C)c3cc(O)ccc3C[C@@H]1[C@@H]2C	1150
CO[C@H](C)CN1CC[C@@]2(C)c3cc(O)ccc3C[C@H]1[C@H]2C	9550
CO[C@@H](C)CN1CC[C@@]2(C)c3c(O)cccc3C[C@@H]1C2(C)C	15
COC(C)(C)CN1CC[C@]2(C)c3cc(O)ccc3C[C@@H]1[C@H]2C	221
CO[C@H](C)CN1CC[C@]2(C)c3ccc(O)cc3C[C@H]1C2(C)C	545
CCC[C@H](CN1CC[C@]2(C)c3cc(O)ccc3C[C@@H]1[C@H]2C)OC	1840
CO[C@@H](C)CN1CC[C@]2(C)c3cc(O)ccc3C[C@H]1C2(C)C	50400
C=CCN1CCC2(C)c3cc(O)ccc3CC1C2(C)C (configuration not stated)	380

SMILES	Ki [nM]
CO[C@H](C)CN1CC[C@@]2(C)c3c(O)cccc3C[C@@H]1C2(C)C	34
CCCN1CC[C@@]2(C)c3cc(O)ccc3C[C@H]1[C@H]2C	2850
CO[C@@H](C)CN1CC[C@@]2(C)c3cc(O)ccc3C[C@@H]1C2(C)C	5.6
C=CCN1CCC2(C)c3cccc(O)c3CC1C2(C)C (configuration not stated)	630
CO[C@H](C)CN1CC[C@@]2(C)c3cc(O)ccc3C[C@@H]1C2(C)C	12.4
CO[C@@H](C)CN1CC[C@]2(C)c3cc(O)ccc3C[C@@H]1[C@H]2C	35.7
C=CCN1CCC2(C)c3ccc(O)cc3CC1C2(C)C (configuration not stated)	99
CO[C@@H](C)CN1CC[C@]2(C)c3ccc(O)cc3C[C@H]1C2(C)C	685
CS[C@H](C)CN1CC[C@]2(C)c3cc(O)ccc3C[C@@H]1[C@H]2C	406
CC[C@@H](CN1CC[C@]2(C)c3cc(O)ccc3C[C@@H]1[C@H]2C)OC	66
CO[C@H](C)CN1CC[C@]2(C)c3c(O)cccc3C[C@H]1C2(C)C	364
CCO[C@H](C)CN1CC[C@]2(C)c3cc(O)ccc3C[C@@H]1[C@H]2C	1290
CCCN1CC[C@]2(C)c3cc(O)ccc3C[C@@H]1[C@H]2C	373
C[C@@H]1[C@H]2Cc3ccc(O)cc3[C@@]1(C)CCN2C[C@@H](C)O	425
CS[C@@H](C)CN1CC[C@]2(C)c3cc(O)ccc3C[C@@H]1[C@@H]2C	223
CO[C@@H](C)CN1CC[C@@]2(C)c3cc(O)ccc3C[C@H]1[C@H]2C	22000
CS[C@H](C)CN1CC[C@]2(C)c3cc(O)ccc3C[C@@H]1[C@@H]2C	1090
C=CCN1CC[C@]2(C)c3cc(O)ccc3C[C@@H]1[C@@H]2C	1500
COCCCN1CC[C@]2(C)c3cc(O)ccc3C[C@@H]1[C@@H]2C	991
CCCN1CC[C@@]2(C)c3cc(O)ccc3C[C@H]1[C@@H]2C	43600
CCO[C@@H](C)CN1CC[C@]2(C)c3cc(O)ccc3C[C@@H]1[C@H]2C	1260
CO[C@@H](C)CN1CC[C@]2(C)c3cc(O)ccc3C[C@@H]1[C@@H]2C	234
CS[C@@H](C)CN1CC[C@]2(C)c3cc(O)ccc3C[C@@H]1[C@H]2C	83
